In PubChem BioAssay AID2657 (Broad Institute, 2010):

System: platelets, SFLLRN actin polymerization, FITC-phalloidin flow
Experiment: blockers of PAR1 peptide-driven F-actin formation – cell-based, FITC-phalloidin flow cytometry, repeated runs, selectivity assay for platelet granule secretion inhibitor project, late-stage follow-up (AID 2657)
Conditions: at 10 µM; stronger effect = higher value
Procedure, shortened: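 Assay system: Gel-filtered platelets / Times: 20 min compound, 15 min agonist, 37 °C / Measured by: flow cytometry of fixed, permeabilized platelets stained with FITC-phalloidin / Benchmarks: DMSO-only wells at 0.3% as neutral control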

With `C/C(=N/NC(=O)C1CCCC1)c1ccc(NC(=O)C(F)(F)F)cc1` the inhibition was 73.5%.
For `Cc1ccc(-n2c(N)c(C#N)c(-c3ccccc3)c(C#N)c2=O)cc1`, the inhibition was 99%.
